From ChEMBL document CHEMBL5356993, “Novel pyrazolo[3,4-d]pyrimidine derivatives: design, synthesis, anticancer evaluation, VEGFR-2 inhibition, and antiangiogenic activity” (RSC Med Chem, 2023)

System: NCI-H460
Experiment: Antiproliferative activity against human NCI-H460 cells assessed as cell growth inhibition at 10 uM incubated for 48 hrs by SRB assay relative to control
Type: functional
Conditions: read-out: GI

Structure (SMILES) | inhibition of growth at 10 µM
Cc1ccc(C(=O)Nc2ccc(-n3c(C)nc4c(cnn4-c4ccccc4)c3=O)cc2)cc1 | 24.6%

System: NCI-H522
Experiment: Antiproliferative activity against human NCI-H522 cells assessed as cell growth inhibition at 10 uM incubated for 48 hrs by SRB assay relative to control
Type: functional
Conditions: read-out: GI
Outline: (§1)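 Cells plated in 96-well plates at […] cells/well and preincubated 24 h at 37 °C, 5% CO2. Time-zero plates were TCA-fixed. Compound was diluted in medium with 50 µg/mL gentamicin and cells exposed for 48 h. Adherent cells fixed with 10% final TCA; suspension cells with 16% final TCA. Plates stained with 0.4% SRB in 1% acetic acid, dye solubilized in 10 mM Trizma, absorbance read at 515 nm. Percent growth calculated against time-zero and control.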

Structure (SMILES) | inhibition of growth at 10 µM
Cc1ccc(C(=O)Nc2ccc(-n3c(C)nc4c(cnn4-c4ccccc4)c3=O)cc2)cc1 | 28.8%

System: HCC 2998
Experiment: Antiproliferative activity against human HCC 2998 cells assessed as cell growth inhibition at 10 uM incubated for 48 hrs by SRB assay relative to control
Type: functional
Conditions: read-out: GI

Structure (SMILES) | inhibition of growth at 10 µM
Cc1ccc(C(=O)Nc2ccc(-n3c(C)nc4c(cnn4-c4ccccc4)c3=O)cc2)cc1 | < 15%

System: HCT-116
Experiment: Antiproliferative activity against human HCT-116 cells assessed as cell growth inhibition at 10 uM incubated for 48 hrs by SRB assay relative to control
Type: functional
Conditions: read-out: GI

Structure (SMILES) | inhibition of growth at 10 µM
Cc1ccc(C(=O)Nc2ccc(-n3c(C)nc4c(cnn4-c4ccccc4)c3=O)cc2)cc1 | 48.5%

System: HCT-15
Experiment: Antiproliferative activity against human HCT-15 cells assessed as cell growth inhibition at 10 uM incubated for 48 hrs by SRB assay relative to control
Type: functional
Conditions: read-out: GI

Structure (SMILES) | inhibition of growth at 10 µM
Cc1ccc(C(=O)Nc2ccc(-n3c(C)nc4c(cnn4-c4ccccc4)c3=O)cc2)cc1 | 24.6%

System: SW-620
Experiment: Antiproliferative activity against human SW620 cells assessed as cell growth inhibition at 10 uM incubated for 48 hrs by SRB assay relative to control
Type: functional
Conditions: read-out: GI
Outline: (§2)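 Cells pre-incubated 24 h at 37°C, 5% CO2, then exposed to compound (DMSO stock diluted in medium with 50 µg/mL gentamicin) for 48 h. Adherent cells fixed with cold TCA (final 10%, 60 min, 4°C); suspension cells fixed with 16% TCA final. Stained with 0.4% SRB in 1% acetic acid for 10 min, dye solubilized in 10 mM Trizma base, absorbance read at 515 nm. Growth calculated against time-zero and untreated control plates.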

Structure (SMILES) | inhibition of growth at 10 µM
Cc1ccc(C(=O)Nc2ccc(-n3c(C)nc4c(cnn4-c4ccccc4)c3=O)cc2)cc1 | < 15%

System: SF-539
Experiment: Antiproliferative activity against human SF-539 cells assessed as cell growth inhibition at 10 uM incubated for 48 hrs by SRB assay relative to control
Type: functional
Conditions: read-out: GI
Outline: as §1

Structure (SMILES) | inhibition of growth at 10 µM
Cc1ccc(C(=O)Nc2ccc(-n3c(C)nc4c(cnn4-c4ccccc4)c3=O)cc2)cc1 | 18.6%

System: LOX IMVI
Experiment: Antiproliferative activity against human LOX IMVI cells assessed as cell growth inhibition at 10 uM incubated for 48 hrs by SRB assay relative to control
Type: functional
Conditions: read-out: GI

Structure (SMILES) | inhibition of growth at 10 µM
Cc1ccc(C(=O)Nc2ccc(-n3c(C)nc4c(cnn4-c4ccccc4)c3=O)cc2)cc1 | 32.8%

System: M14
Experiment: Antiproliferative activity against human M14 cells assessed as cell growth inhibition at 10 uM incubated for 48 hrs by SRB assay relative to control
Type: functional
Conditions: read-out: GI
Outline: as §1

Structure (SMILES) | inhibition of growth at 10 µM
Cc1ccc(C(=O)Nc2ccc(-n3c(C)nc4c(cnn4-c4ccccc4)c3=O)cc2)cc1 | 26.8%

System: MDA-MB-435
Experiment: Antiproliferative activity against human MDA-MB-435 cells assessed as cell growth inhibition at 10 uM incubated for 48 hrs by SRB assay relative to control
Type: functional
Conditions: read-out: GI

Structure (SMILES) | inhibition of growth at 10 µM
Cc1ccc(C(=O)Nc2ccc(-n3c(C)nc4c(cnn4-c4ccccc4)c3=O)cc2)cc1 | 29.4%

System: SK-MEL-5
Experiment: Antiproliferative activity against human SK-MEL-5 cells assessed as cell growth inhibition at 10 uM incubated for 48 hrs by SRB assay relative to control
Type: functional
Conditions: read-out: GI
Outline: as §1

Structure (SMILES) | inhibition of growth at 10 µM
Cc1ccc(C(=O)Nc2ccc(-n3c(C)nc4c(cnn4-c4ccccc4)c3=O)cc2)cc1 | 93%

System: UACC-62
Experiment: Antiproliferative activity against human UACC-62 cells assessed as cell growth inhibition at 10 uM incubated for 48 hrs by SRB assay relative to control
Type: functional
Conditions: read-out: GI
Outline: as §2

Structure (SMILES) | inhibition of growth at 10 µM
Cc1ccc(C(=O)Nc2ccc(-n3c(C)nc4c(cnn4-c4ccccc4)c3=O)cc2)cc1 | 39.2%

System: OVCAR-4
Experiment: Antiproliferative activity against human OVCAR-4 cells assessed as cell growth inhibition at 10 uM incubated for 48 hrs by SRB assay relative to control
Type: functional
Conditions: read-out: GI

Structure (SMILES) | inhibition of growth at 10 µM
Cc1ccc(C(=O)Nc2ccc(-n3c(C)nc4c(cnn4-c4ccccc4)c3=O)cc2)cc1 | 50.2%

System: 786-0
Experiment: Antiproliferative activity against human 786-0 cells assessed as cell growth inhibition at 10 uM incubated for 48 hrs by SRB assay relative to control
Type: functional
Conditions: read-out: GI

Structure (SMILES) | inhibition of growth at 10 µM
Cc1ccc(C(=O)Nc2ccc(-n3c(C)nc4c(cnn4-c4ccccc4)c3=O)cc2)cc1 | < 15%

System: A498
Experiment: Antiproliferative activity against human A498 cells assessed as cell growth inhibition at 10 uM incubated for 48 hrs by SRB assay relative to control
Type: functional
Conditions: read-out: GI
Outline: as §1

Structure (SMILES) | inhibition of growth at 10 µM
Cc1ccc(C(=O)Nc2ccc(-n3c(C)nc4c(cnn4-c4ccccc4)c3=O)cc2)cc1 | < 15%

System: TK-10
Experiment: Antiproliferative activity against human TK-10 cells assessed as cell growth inhibition at 10 uM incubated for 48 hrs by SRB assay relative to control
Type: functional
Conditions: read-out: GI
Outline: as §2

Structure (SMILES) | inhibition of growth at 10 µM
Cc1ccc(C(=O)Nc2ccc(-n3c(C)nc4c(cnn4-c4ccccc4)c3=O)cc2)cc1 | 17.7%

System: T47D
Experiment: Antiproliferative activity against human T47D cells assessed as cell growth inhibition at 10 uM incubated for 48 hrs by SRB assay relative to control
Type: functional
Conditions: read-out: GI
Outline: as §2

Structure (SMILES) | inhibition of growth at 10 µM
Cc1ccc(C(=O)Nc2ccc(-n3c(C)nc4c(cnn4-c4ccccc4)c3=O)cc2)cc1 | 65.4%

System: NCI-H23
Experiment: Antiproliferative activity against human NCI-H23 cells assessed as cell growth inhibition at 10 uM incubated for 48 hrs by SRB assay relative to control
Type: functional
Conditions: read-out: GI

Structure (SMILES) | inhibition of growth at 10 µM
Cc1ccc(C(=O)Nc2ccc(-n3c(C)nc4c(cnn4-c4ccccc4)c3=O)cc2)cc1 | 46.5%

System: HOP-62
Experiment: Antiproliferative activity against human HOP-62 cells assessed as cell growth inhibition at 10 uM incubated for 48 hrs by SRB assay relative to control
Type: functional
Conditions: read-out: GI

Structure (SMILES) | inhibition of growth at 10 µM
Cc1ccc(C(=O)Nc2ccc(-n3c(C)nc4c(cnn4-c4ccccc4)c3=O)cc2)cc1 | 21.2%

System: EKVX
Experiment: Antiproliferative activity against human EKVX cells assessed as cell growth inhibition at 10 uM incubated for 48 hrs by SRB assay relative to control
Type: functional
Conditions: read-out: GI

Structure (SMILES) | inhibition of growth at 10 µM
Cc1ccc(C(=O)Nc2ccc(-n3c(C)nc4c(cnn4-c4ccccc4)c3=O)cc2)cc1 | 69.5%

System: K562
Experiment: Antiproliferative activity against human K562 cells assessed as cell growth inhibition at 10 uM incubated for 48 hrs by SRB assay relative to control
Type: functional
Conditions: read-out: GI

Structure (SMILES) | inhibition of growth at 10 µM
Cc1ccc(C(=O)Nc2ccc(-n3c(C)nc4c(cnn4-c4ccccc4)c3=O)cc2)cc1 | 68.8%

System: HL-60(TB)
Experiment: Antiproliferative activity against human HL-60(TB) cells assessed as cell growth inhibition at 10 uM incubated for 48 hrs by SRB assay relative to control
Type: functional
Conditions: read-out: GI
Outline: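 Cells were plated at […] cells/well and preincubated 24 h at 37°C, 5% CO2, with time-zero plates TCA-fixed. Compound was diluted from DMSO stock in medium with 50 µg/mL gentamicin, then exposed for 48 h. Settled suspension cells were fixed with 80% TCA (final 16%), stained with 0.4% SRB and solubilized in 10 mM Trizma, A515. Growth was taken relative to Tz and control.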

Structure (SMILES) | inhibition of growth at 10 µM
Cc1ccc(C(=O)Nc2ccc(-n3c(C)nc4c(cnn4-c4ccccc4)c3=O)cc2)cc1 | 48.6%

System: CCRF-CEM
Experiment: Antiproliferative activity against human CCRF-CEM cells assessed as cell growth inhibition at 10 uM incubated for 48 hrs by SRB assay relative to control
Type: functional
Conditions: read-out: GI
Outline: as §1

Structure (SMILES) | inhibition of growth at 10 µM
Cc1ccc(C(=O)Nc2ccc(-n3c(C)nc4c(cnn4-c4ccccc4)c3=O)cc2)cc1 | 53.7%

System: not listed separately
Experiment: Cytotoxicity against human MCF-10A cells assessed as cell growth inhibition incubated for 72 hrs by MTT assay
Conditions: not given

Structure (SMILES) | IC50 at 72 h
Cc1ccc(C(=O)Nc2ccc(-n3c(C)nc4c(cnn4-c4ccccc4)c3=O)cc2)cc1 | 58.2 µM

System: MDA-MB-468
Experiment: Cytotoxicity against human MDA-MB-468 cells assessed as cell growth inhibition incubated for 72 hrs by MTT assay
Type: functional, cell-based
Conditions: MDA-MB-468, 72 h

Structure (SMILES) | IC50
Cc1ccc(C(=O)Nc2ccc(-n3c(C)nc4c(cnn4-c4ccccc4)c3=O)cc2)cc1 | 16 µM

System: not listed separately
Experiment: Selectivity index, ratio of IC50 for human MCF-10A cells to IC50 for human MDA-MB-468 cells
Conditions: MCF-10A cells versus MDA-MB-468 cells

Structure (SMILES) | selectivity ratio
Cc1ccc(C(=O)Nc2ccc(-n3c(C)nc4c(cnn4-c4ccccc4)c3=O)cc2)cc1 | 3.63

Molecular target: Vascular endothelial growth factor receptor 2 (Homo sapiens, UniProt P35968)
Sequence (P35968 whole entry): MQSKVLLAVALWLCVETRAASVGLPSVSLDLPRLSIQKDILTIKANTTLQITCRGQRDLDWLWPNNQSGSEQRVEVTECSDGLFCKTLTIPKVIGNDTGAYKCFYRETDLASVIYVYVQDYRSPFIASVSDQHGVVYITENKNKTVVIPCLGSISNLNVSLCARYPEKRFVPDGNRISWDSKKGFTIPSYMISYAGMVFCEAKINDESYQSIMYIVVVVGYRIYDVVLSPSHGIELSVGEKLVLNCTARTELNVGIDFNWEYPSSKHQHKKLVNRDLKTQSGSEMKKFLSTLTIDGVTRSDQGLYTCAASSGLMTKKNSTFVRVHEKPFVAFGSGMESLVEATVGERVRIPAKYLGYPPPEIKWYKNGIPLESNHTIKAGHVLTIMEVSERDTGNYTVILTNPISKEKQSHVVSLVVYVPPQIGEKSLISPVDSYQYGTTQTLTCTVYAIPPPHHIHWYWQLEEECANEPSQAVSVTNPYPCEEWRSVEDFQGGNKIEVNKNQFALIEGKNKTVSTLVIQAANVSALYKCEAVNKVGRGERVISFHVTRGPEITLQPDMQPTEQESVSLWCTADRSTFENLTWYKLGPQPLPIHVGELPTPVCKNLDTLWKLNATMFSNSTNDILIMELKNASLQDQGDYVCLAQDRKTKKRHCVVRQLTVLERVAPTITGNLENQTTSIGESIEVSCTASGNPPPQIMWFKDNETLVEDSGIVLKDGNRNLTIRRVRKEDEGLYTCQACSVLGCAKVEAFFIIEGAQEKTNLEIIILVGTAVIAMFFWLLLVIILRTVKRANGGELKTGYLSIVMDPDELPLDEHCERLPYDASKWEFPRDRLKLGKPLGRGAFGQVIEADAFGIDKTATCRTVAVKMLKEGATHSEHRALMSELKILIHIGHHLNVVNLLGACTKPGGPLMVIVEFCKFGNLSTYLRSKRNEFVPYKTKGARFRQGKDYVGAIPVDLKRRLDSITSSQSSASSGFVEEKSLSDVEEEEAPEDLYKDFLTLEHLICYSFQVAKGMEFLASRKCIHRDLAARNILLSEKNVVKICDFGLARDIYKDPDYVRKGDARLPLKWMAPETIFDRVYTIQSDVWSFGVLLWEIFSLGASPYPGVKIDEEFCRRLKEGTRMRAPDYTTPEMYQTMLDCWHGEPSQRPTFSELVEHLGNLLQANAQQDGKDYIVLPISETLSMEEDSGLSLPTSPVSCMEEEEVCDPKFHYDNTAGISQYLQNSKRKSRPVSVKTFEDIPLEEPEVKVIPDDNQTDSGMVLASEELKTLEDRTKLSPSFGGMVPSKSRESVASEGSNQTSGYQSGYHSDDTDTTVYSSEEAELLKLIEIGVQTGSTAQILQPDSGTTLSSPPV
Experiment: Inhibition of VEGFR-2 (unknown origin) incubated for 45 mins by Kinase-Glo Max assay
Conditions: not given

Structure (SMILES) | IC50
Cc1ccc(C(=O)Nc2ccc(-n3c(C)nc4c(cnn4-c4ccccc4)c3=O)cc2)cc1 | 0.261 µM
